# Measured values of several laboratories.
# Protocols differ between the studies behind these lines.
# Observed: microbial growth
Structure (SMILES),organism,test,system,setting,MIC
CCCCCCC#Cc1cncc(-c2nnc(SCc3ccc([N+](=O)[O-])cc3)n2CCCN)c1,Acinetobacter baumannii,broth dilution,ATCC17978,,64 µg/mL
C[C@@H]1O[C@@H](OC[C@H]2O[C@@H](Oc3c(-c4ccc(O)c(O)c4)oc4cc(O)cc(O)c4c3=O)[C@H](O)[C@@H](O)[C@@H]2O)[C@H](O)[C@H](O)[C@H]1O,Streptococcus gordonii,broth dilution,,24 h,200 µg/mL
CCCCCCC#Cc1cncc(-c2nnc(SCc3cc(C(F)(F)F)cc(C(F)(F)F)c3)n2CCCN)c1,Acinetobacter baumannii,broth dilution,ATCC17978,,32 µg/mL
CC1(C)S[C@@H]2[C@H](NC(=O)[C@H](N)c3ccccc3)C(=O)N2[C@H]1C(=O)O,Acinetobacter baumannii,broth dilution,ATCC19606,,> 64 µg/mL
CCCCCCCCCCCC[N+](C)(C)Cc1ccccc1,Acinetobacter baumannii,,ATCC17978,,63 µM
CC[C@H]1OC(=O)[C@H](C)[C@@H](O[C@H]2C[C@@](C)(OC)[C@@H](O)[C@H](C)O2)[C@H](C)[C@@H](O[C@@H]2O[C@H](C)C[C@H](N(C)C)[C@H]2O)[C@](C)(O)C[C@@H](C)CN(C)[C@H](C)[C@@H](O)[C@]1(C)O,Acinetobacter baumannii,broth dilution,ATCCBAA1605,,16 µg/mL
O=c1oc2c(O)c(O)cc3c(=O)oc4c(O)c(O)cc1c4c23,Streptococcus gordonii,broth dilution,,24 h,100 µg/mL
CNC(C)C1CCC(N)C(OC2C(N)CC(N)C(OC3OCC(C)(O)C(NC)C3O)C2O)O1 (stereo not shown),Proteus mirabilis,broth dilution,,,2 µg/mL
CC1(C)S[C@@H]2[C@H](NC(=O)[C@H](N)c3ccc(O)cc3)C(=O)N2[C@H]1C(=O)O,Acinetobacter baumannii,broth dilution,ATCCBAA1605,,> 64 µg/mL
O=C1O[C@H]2[C@@H]3OC(=O)c4cc(O)c(O)c(O)c4-c4c(O)c(O)c5oc(=O)c6c(c(O)c(O)c7oc(=O)c4c5c76)-c4c(cc(O)c(O)c4O)C(=O)OC[C@H]3OC(O)[C@@H]2OC(=O)c2cc(O)c(O)c(O)c2-c2c1cc(O)c(O)c2O (mixture of isomers),Streptococcus gordonii,broth dilution,,24 h,100 µg/mL
